Among the data in ChEMBL document CHEMBL4190282, “The Conjugated Double Bond of Coniferyl Aldehyde Is Essential for Heat Shock Factor 1 Mediated Cytotoprotection” (J Nat Prod, 2017) are Activity values, retold here.

Active and inactive are the calls of the source. The calls are words filed in the database; no cut-off is given here.

Data set [1] deals with Mus musculus. In words: Protection against IR-induced reduction in circulating neutrophils in ICR mouse at 10 mg/kg, ip administered once before and three times after 4.5 Gy irradiation measured after 9 days. In kind it is functional, organism-based. The method, boiled down: (§1)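 Female ICR mice (5–6 weeks) given 4.5 Gy whole-body IR, dosed ip at 10 mg/kg once before and three times after IR; 5 per group, sacrificed day 9. BM cellularity from H&E (hematopoietic cells per 200×200 μm area); peripheral WBC, lymphocytes, neutrophils; Ki67 IHC counted in five fields per femur; relative spleen weight vs control. Means ± SD, Student's t test.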

Data set [2] concerns the target T1, Heat shock factor protein 1 (Homo sapiens) (UniProt Q00613).
T1 sequence (whole entry): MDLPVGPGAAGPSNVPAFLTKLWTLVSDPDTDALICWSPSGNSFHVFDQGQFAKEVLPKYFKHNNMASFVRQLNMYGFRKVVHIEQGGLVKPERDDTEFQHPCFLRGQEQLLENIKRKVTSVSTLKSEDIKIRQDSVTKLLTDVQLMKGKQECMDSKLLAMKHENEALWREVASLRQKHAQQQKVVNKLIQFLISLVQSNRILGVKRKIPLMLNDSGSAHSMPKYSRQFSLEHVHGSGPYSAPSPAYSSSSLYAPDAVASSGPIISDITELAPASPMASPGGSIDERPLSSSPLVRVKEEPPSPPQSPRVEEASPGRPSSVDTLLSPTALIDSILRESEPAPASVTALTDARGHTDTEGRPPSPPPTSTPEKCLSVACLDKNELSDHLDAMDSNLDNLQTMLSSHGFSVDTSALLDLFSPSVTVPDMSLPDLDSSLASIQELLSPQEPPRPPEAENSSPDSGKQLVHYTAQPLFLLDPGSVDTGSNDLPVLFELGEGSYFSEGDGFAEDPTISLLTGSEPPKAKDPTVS
In words: Activation of HSF1 in human L132 cells assessed as increase in HSP70 protein levels at 3 uM after 6 to 24 hrs by immunoblotting analysis. In kind it is cell-based. The procedure, abridged:
(§2)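 L132 cells treated at 3 μM for 12 h, or at various doses for 12 h, or at 3 μM over a time course. Lysates resolved by SDS-PAGE, blotted to nitrocellulose, milk-blocked, primary antibodies 18 h at 4 °C, ECL detection. HSP27, HSP70 and Ser326-phospho-HSF1 bands normalized to loading control; ≥3 independent experiments; celastrol 1 μM positive control.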
In general terms: Immunoblotting shows a protein as a band on a membrane.

Data set [3] deals with T1, Heat shock factor protein 1 (Homo sapiens). The data set is described as follows: Activation of HSF1 in human NCI-H460 cells assessed as upregulation of HSP70 protein levels at 10 to 30 uM after 12 hrs by Western blot analysis. It counts as cell-based. The procedure, abridged: (§3)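 NCI-H460 cells treated 12 h at 10 or 30 μM; HSF1, HSP27 and HSP70 detected by Western blot.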

Data set [4] has as its system MEF. In words: Cytoprotective activity against cisplatin-induced caspase3 cleavage in HSF1 deficient MEF at 3 uM pretreated for 1 hr followed by cisplatin addition measured after 24 hrs by immunoblotting analysis. In kind it is functional, cell-based. The conditions noted are these: Mus musculus. The procedure, abridged:
(§4)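 HSF1+/+ or HSF1−/− MEFs in DMEM with heat-inactivated 10% FBS, nonessential amino acids, glutamine, HEPES, 37 °C, 5% CO2. 1 h pretreatment at 3 μM, then 0.5 μM paclitaxel or 20 μM cisplatin for 24 h, or 10 Gy 137Cs γ-rays (3.81 Gy/min) for 48 h. Cleaved PARP and caspase-3 immunoblotted; bands normalized to loading control, fold-change vs negative control, ≥3 independent experiments.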

Data set [5] concerns the target T1, Heat shock factor protein 1 (Homo sapiens). In words: Activation of HSF1 in human L132 cells assessed as increase in HSP70 mRNA expression at 3 uM after 12 hrs by RT-PCR analysis. In kind it is cell-based. The method, boiled down: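 L132 human lung fibroblasts treated 12 h at 3 μM; hsp27 and hsp70 mRNA measured by RT-PCR under the same conditions as immunoblotting. Celastrol 1 μM positive control.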

Data set [6] shares this target. The data set is described as follows: Activation of HSF1 in human L132 cells assessed as increase in HSP25 protein levels at 3 uM after 12 hrs by immunoblotting analysis. In kind it is cell-based. The procedure, abridged:
as §2

Data set [7] has as its system L132. The data set is described as follows: Cytotoxicity against human L-132 cells assessed as reduction in cell viability up to 20 uM after 24 hrs by MTT assay. The conditions noted are these: l132, 24 h. It counts as cell-based. The method, boiled down: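 L132 cells treated 24 h at indicated doses up to 20 μM. MTT (5 mg/mL in PBS) 4 h at 37 °C, formazan dissolved in DMSO, absorbance at 540 nm converted to cell number via calibration curve. Celastrol positive control.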
Background: Tetrazolium assays rely on reduction of a dye to a coloured formazan, in cell work by metabolically active cells.

For data set [8], the target named is T1, Heat shock factor protein 1 (Homo sapiens). In words: Activation of HSF1 in human L132 cells assessed as increase in HSP70 protein levels at 1 to 3 uM after 12 hrs by immunoblotting analysis. In kind it is cell-based. The procedure, abridged: as §2
In data set [9] the test system is MEF. In words: Cytoprotective activity against IR-induced caspase3 cleavage in HSF1 deficient MEF at 3 uM pretreated for 1 hr followed by 10 Gy irradiation measured after 48 hrs by immunoblotting analysis. In kind it is functional, cell-based. The conditions noted are these: Mus musculus. The method, boiled down:
as §4

The subject of another data set is NCI-H460. In words: Upregulation of HSF1 protein level in human NCI-H460 cells at 10 to 30 uM after 12 hrs by Western blot analysis. In kind it is functional, cell-based. The procedure, abridged: as §3
Data set [10] concerns the target T1, Heat shock factor protein 1 (Homo sapiens). In words: Induction of HSF1 phosphorylation at Ser326 residue in human L-132 cells at 3 uM after 12 hrs by immunoblotting analysis. It counts as cell-based. The procedure, abridged: as §2
The target is the same in data set [11]. The data set is described as follows: Activation of HSF1 in human NCI-H460 cells expressing pGL4-hsp70 construct assessed as upregulation of hsp70 promoter activity at 10 to 30 uM after 12 hrs by luciferase reporter gene assay. In kind it is cell-based. The method, boiled down: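 NCI-H460 cells stably carrying hsp25 or hsp70 promoter–luciferase reporters, seeded, treated after 24 h at 10 or 30 μM and harvested 12 h later. Lysate luciferase normalized to β-galactosidase; mean of three independent experiments, fold-change vs negative control.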
(In general: A reporter such as luciferase makes a cellular process visible.)

Data set [12] concerns L132. In words: Cytoprotective activity against cisplatin-induced PARP cleavage in human L-132 cells at 3 uM pretreated for 1 hr followed by cisplatin addition measured after 24 hrs by immunoblotting analysis. It counts as functional, cell-based. The procedure, abridged: (§5)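 Human embryonic lung L132 cells in RPMI with 10% FBS. 1 h pretreatment at 3 μM, then 0.5 μM paclitaxel or 20 μM cisplatin for 24 h, or 10 Gy 137Cs γ-rays (3.81 Gy/min) for 48 h. Cleaved PARP and caspase-3 immunoblotted (ECL); bands normalized to loading control, fold-change vs negative control, ≥3 independent experiments.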

Data set [13] deals with Mus musculus. In words: Protection against IR-induced irritability in ICR mouse at 5 to 10 mg/kg, ip administered once before and three times after 7 Gy irradiation measured daily for 30 days. In kind it is functional, organism-based. The method, boiled down:
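Female ICR mice (5–6 weeks, 25–30 g) given 7 Gy whole-body IR; dosed ip at 5 or 10 mg/kg once before and three times after IR, DMSO stock diluted in modified PBS. Survival days and radiation sickness signs checked twice daily; 10 mice per group.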

The test system of data set [14] is L132. In words: Cytoprotective activity against paclitaxel-induced PARP cleavage in human L-132 cells at 3 uM pretreated for 1 hr followed by paclitaxel addition measured after 24 hrs by immunoblotting analysis. It counts as functional, cell-based. The procedure, abridged: as §5
The test system of data set [15] is Mus musculus. The data set is described as follows: Protection against IR-induced reduction in circulating lymphocytes in ICR mouse at 10 mg/kg, ip administered once before and three times after 4.5 Gy irradiation measured after 9 days. In kind it is functional, organism-based. The method, boiled down: as §1
The test system of data set [16] is MEF. In words: Cytoprotective activity against cisplatin-induced PARP cleavage in HSF1 deficient MEF at 3 uM pretreated for 1 hr followed by cisplatin addition measured after 24 hrs by immunoblotting analysis. In kind it is functional, cell-based. The conditions noted are these: Mus musculus. The method, boiled down: as §4

For the molecule `COc1cc(/C=C/C=O)ccc1O` [CONIFERYL ALDEHYDE], the result (in the data set on Mus musculus [1]; in data set [2]; in data set [3]; in data set [5]; in [6]; in data set [8]) was Active. Moreover, the outcome (in the data set with NCI-H460; in data set [10]; in data set [11]; in the data set on L132 [12]; in the data set on Mus musculus [13]; with L132 [14]) was Active. For the same molecule, the result in the data set with Mus musculus [15] was Active. In addition, the outcome in the data set with MEF [4], in the data set on MEF [9] and in the data set with MEF [16] was inactive. For the same molecule, the Activity result in the data set with L132 [7] is “Non-Toxic”.

Regarding `COc1cc(/C=C/CO)ccc1O` [CONIFERYL ALCOHOL], the outcome (in the data set with Mus musculus [1]; in [2]; in data set [3]; in data set [5]; in data set [6]; in data set [8]) was Active. Besides, the outcome (in the data set on NCI-H460; in data set [10]; in data set [11]; with L132 [12]; in the data set with Mus musculus [13]; with L132 [14]) was Active. The outcome in the data set with Mus musculus [15] was Active. The result in the data set with MEF [4], in the data set on MEF [9] and in the data set with MEF [16] was inactive. In addition, in the data set with L132 [7], the Activity result is reported as “Non-Toxic”.
